pIC50, pKi: −log10 of the molar value. Calls of active or inactive are those of the source.

One assay addresses Cannabinoid receptor 2 (Homo sapiens, UniProt P34972). The assay can be described thus: Displacement of [3H]CP55940 from recombinant human CB2R expressed in CHO cell membranes incubated for 90 mins. Also on record: species or system Membrane. For orientation: Loss of bound radioactivity is the signal in a displacement assay; it reports binding, not function.
Assay [1] has as its target T1, Lysophosphatidylserine lipase ABHD12 (Homo sapiens, UniProt Q8N2K0).
T1 sequence (Q8N2K0 whole entry): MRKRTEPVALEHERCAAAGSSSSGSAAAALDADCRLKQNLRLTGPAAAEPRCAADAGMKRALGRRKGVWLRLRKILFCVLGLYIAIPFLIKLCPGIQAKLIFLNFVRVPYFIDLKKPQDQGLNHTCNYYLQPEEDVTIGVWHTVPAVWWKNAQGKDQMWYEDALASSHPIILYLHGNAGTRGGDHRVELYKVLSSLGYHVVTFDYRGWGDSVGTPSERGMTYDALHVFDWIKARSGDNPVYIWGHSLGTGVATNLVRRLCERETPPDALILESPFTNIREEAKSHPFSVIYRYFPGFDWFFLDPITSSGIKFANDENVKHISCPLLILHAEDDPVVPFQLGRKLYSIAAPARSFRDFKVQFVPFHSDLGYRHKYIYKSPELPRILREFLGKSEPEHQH
The assay can be described thus: Inhibition of human ABHD12 expressed in HEK293 cells using 2-OG as substrate preincubated for 30 mins followed by substrate addition and measured after 5 mins by liquid scintillation spectroscopy. It counts as cell-based. An outline of the steps: (§1)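 Homogenates (40 µg) from HEK293 stably expressing hABHD6 or hABHD12 pre-incubated with compound 30 min at 37 °C in […], 0.1% BSA, pH 7.6; then 10 μM 2-OG for 5 min at 37 °C. Aqueous phase tritium counted after CHCl3:MeOH stop; no-enzyme blanks and non-transfected HEK293 hydrolysis subtracted. Controls WWL70 10 μM, THL 20 μM.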

The next assay addresses T2, Monoglyceride lipase (Homo sapiens, UniProt Q99685).
T2 sequence (Q99685 whole entry): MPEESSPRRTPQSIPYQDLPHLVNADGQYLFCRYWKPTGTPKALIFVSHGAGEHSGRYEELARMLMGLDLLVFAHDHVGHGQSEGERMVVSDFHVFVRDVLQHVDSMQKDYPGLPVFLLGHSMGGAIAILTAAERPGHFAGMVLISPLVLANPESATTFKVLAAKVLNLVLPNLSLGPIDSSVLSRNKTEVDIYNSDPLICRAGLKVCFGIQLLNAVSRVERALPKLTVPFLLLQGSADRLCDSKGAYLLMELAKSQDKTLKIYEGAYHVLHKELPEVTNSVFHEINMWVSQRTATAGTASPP
The assay can be described thus: Inhibition of MAGL in human U937 cells using [glycerol-1,2,3-3H]2-OG as substrate preincubated for 15 mins followed by substrate addition and measured after 15 mins by liquid scintillation spectroscopy. It counts as cell-based, U-937. The method, boiled down: (§2)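 Intact U937 cells, 10^6 per condition, pre-incubated with compound 15 min at 37 °C with shaking (screen at 10 μM; full curves for hits). Substrate: 1 μM AEA with 1 nM [3H]AEA (FAAH) or 10 μM 2-OG with 5 nM [3H]2-OG (MAGL), 15 min at 37 °C. Stopped with CHCl3:MeOH 1:1, aqueous tritium counted; mean ± SD, ≥3 experiments in triplicate.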

Assay [2] concerns the target T3, Fatty-acid amide hydrolase 1 (Homo sapiens, UniProt O00519).
T3 sequence (O00519 whole entry): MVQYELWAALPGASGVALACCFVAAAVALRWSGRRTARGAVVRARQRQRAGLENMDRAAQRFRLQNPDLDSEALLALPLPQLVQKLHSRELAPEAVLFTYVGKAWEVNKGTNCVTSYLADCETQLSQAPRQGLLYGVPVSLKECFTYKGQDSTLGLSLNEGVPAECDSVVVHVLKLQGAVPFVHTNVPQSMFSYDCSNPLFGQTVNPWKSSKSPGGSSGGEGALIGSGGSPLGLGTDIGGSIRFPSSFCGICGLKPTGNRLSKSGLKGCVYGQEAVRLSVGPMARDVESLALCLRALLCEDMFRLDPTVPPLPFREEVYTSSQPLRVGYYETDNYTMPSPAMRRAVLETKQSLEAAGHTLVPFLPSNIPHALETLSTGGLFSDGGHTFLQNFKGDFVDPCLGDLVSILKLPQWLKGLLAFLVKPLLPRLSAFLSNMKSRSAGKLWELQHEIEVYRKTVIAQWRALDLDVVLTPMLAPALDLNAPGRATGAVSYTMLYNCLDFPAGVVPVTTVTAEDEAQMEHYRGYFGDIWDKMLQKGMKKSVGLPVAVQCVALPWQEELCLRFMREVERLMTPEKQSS
The assay can be described thus: Inhibition of FAAH in human U937 cells using [ethanolamine-1-3H]AEA as substrate preincubated for 15 mins followed by substrate addition and measured after 15 mins by liquid scintillation spectroscopy. It counts as cell-based, U-937. The method, boiled down:
as §2

Assay [3] deals with Mus musculus. The assay can be described thus: In vivo agonist activity at CB1R in BALB/c mouse assessed as catalpesy-like behaviour by measuring increase in immobility time at 5 mg/kg, ip measured after 1 hr by bar test. It counts as functional, organism-based. An outline of the steps: (§3)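 BALB/c mice given 5 mg/kg i.p. in DMSO (20 µL), tested 1 h later. Rectal temperature change from basal; catalepsy by bar test (4 cm bar, 120 s cut-off); locomotion by rotarod latency to fall at 4 rpm (120 s cut-off, 3 trials); analgesia by hot plate at 54-56 °C, first paw lick or shake. n = 5-20 per group.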

In assay [4] the test system is Mus musculus. The assay can be described thus: In vivo agonist activity at CB1R in BALB/c mouse assessed as induction of analgesia at 5 mg/kg, ip measured after 1 hr by hotplate test. It counts as functional, organism-based. An outline of the steps: as §3
The target in assay [5] is T4, Monoacylglycerol lipase ABHD6 (Homo sapiens, UniProt Q9BV23).
T4 sequence (Q9BV23 whole entry): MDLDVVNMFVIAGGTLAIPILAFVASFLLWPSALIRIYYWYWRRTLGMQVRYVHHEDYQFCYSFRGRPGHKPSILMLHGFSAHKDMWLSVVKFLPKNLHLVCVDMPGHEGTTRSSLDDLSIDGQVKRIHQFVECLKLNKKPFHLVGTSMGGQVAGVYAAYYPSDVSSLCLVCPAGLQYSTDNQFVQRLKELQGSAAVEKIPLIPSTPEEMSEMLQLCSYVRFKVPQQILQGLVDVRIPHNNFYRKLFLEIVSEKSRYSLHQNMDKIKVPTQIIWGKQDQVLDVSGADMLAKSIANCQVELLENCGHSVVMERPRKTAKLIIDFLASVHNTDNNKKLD
The assay can be described thus: Inhibition of human ABHD6 expressed in HEK293 cells using 2-OG as substrate preincubated for 30 mins followed by substrate addition and measured after 5 mins by liquid scintillation spectroscopy. It counts as cell-based. An outline of the steps:
as §1

Assay [6] deals with Mus musculus. Put plainly: In vivo agonist activity at CB1R in BALB/c mouse assessed as reduction in spontaneous locomotion at 5 mg/kg, ip measured after 1 hr by rotarod test. It counts as functional, organism-based. An outline of the steps: as §3
Background: In the rotarod test animals must keep their balance on a rotating rod.

The target of another assay is Cannabinoid receptor 1 (Homo sapiens, UniProt P21554). The assay can be described thus: Displacement of [3H]CP55940 from recombinant human CB1R expressed in CHO cell membranes incubated for 90 mins. On the set-up: species or system Membrane.
Sequence of Cannabinoid receptor 1 (P21554 whole entry): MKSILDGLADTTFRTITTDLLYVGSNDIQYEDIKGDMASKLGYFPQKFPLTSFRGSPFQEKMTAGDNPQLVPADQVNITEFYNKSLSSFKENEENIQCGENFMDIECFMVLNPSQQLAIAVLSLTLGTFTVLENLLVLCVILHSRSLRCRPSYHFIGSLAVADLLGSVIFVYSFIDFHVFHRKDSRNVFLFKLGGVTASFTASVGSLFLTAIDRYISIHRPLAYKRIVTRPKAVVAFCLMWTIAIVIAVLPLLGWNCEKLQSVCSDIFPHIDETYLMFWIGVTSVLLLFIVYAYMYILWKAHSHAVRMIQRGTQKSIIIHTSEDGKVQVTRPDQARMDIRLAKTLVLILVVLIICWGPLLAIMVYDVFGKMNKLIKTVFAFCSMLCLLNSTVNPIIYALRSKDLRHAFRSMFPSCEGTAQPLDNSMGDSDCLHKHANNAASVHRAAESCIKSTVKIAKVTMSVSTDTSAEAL
The test system of assay [7] is Mus musculus. Put plainly: In vivo agonist activity at CB1R in BALB/c mouse assessed as reduction in body temperature at 5 mg/kg, ip measured after 1 hr by tetrad test. It counts as functional, organism-based. An outline of the steps: as §3

Sequence of Cannabinoid receptor 2 (P34972 whole entry): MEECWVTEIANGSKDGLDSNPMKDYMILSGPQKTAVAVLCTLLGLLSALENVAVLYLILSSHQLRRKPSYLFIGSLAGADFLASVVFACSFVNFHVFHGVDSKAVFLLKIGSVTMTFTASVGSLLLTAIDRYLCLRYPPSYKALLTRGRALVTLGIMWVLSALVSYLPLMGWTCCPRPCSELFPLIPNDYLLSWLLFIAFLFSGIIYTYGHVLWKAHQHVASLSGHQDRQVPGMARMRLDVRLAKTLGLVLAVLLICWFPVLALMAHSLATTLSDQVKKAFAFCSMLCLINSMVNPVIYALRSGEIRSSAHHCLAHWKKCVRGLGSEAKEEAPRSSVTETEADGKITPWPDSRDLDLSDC

As for `Cc1c(Br)cc(C(=O)NC2CCCCCC2)c(=O)n1Cc1ccc(F)cc1`, the values for the pKi on Cannabinoid receptor 2 and at Cannabinoid receptor 1 were 8.82 and 8.54, respectively. Further, the pIC50 in [1] is below 5.00; against Monoglyceride lipase, below 5.00; in assay [2] it was 5.23; in assay [5], below 5.00. The result in the assay with Mus musculus [3], with Mus musculus [4], with Mus musculus [6] and in the assay on Mus musculus [7] was Active.
For `COc1ccc(-c2cc(C(=O)NC3CCCCCC3)c(=O)n(Cc3ccc(F)cc3)c2C)cc1`, the pKi on Cannabinoid receptor 2 is 7.58; at Cannabinoid receptor 1, 8.01. The pIC50 was below 5.00 in assay [1], below 5.00 against Monoglyceride lipase, 5.70 in assay [2] and 6.28 in assay [5]. For the same molecule, the result in the assay on Mus musculus [3], in the assay on Mus musculus [4], in the assay with Mus musculus [6] and with Mus musculus [7] was inactive.

Broadly, the pKi is −log10 of the Ki, conventionally taken in molar units. The pIC50 is the negative decadic logarithm of the IC50, by convention in mol/L. A lower pIC50 goes with a high IC50.

These data come from ChEMBL document CHEMBL4706601, “The endocannabinoid system dual-target ligand N-cycloheptyl-1,2-dihydro-5-bromo-1-(4-fluorobenzyl)-6-methyl-2-oxo-pyridine-3-carboxamide improves disease severity in a mouse model of multiple sclerosis” (Eur J Med Chem, 2020).
